Experimental data reported in ChEMBL document CHEMBL5338794, “Optimization of Orally Bioavailable Antileishmanial 2,4,5-Trisubstituted Benzamides” (J Med Chem, 2023).
pEC50: −log10 of the molar value. In brackets after ≈: the same amount, converted by molar mass. Activity calls are given as the source filed them. The calls are words filed in the database; no cut-off is given here.

Experiments:
[1] = Kinetic aqueous solubility of the compound in PBS at pH 7.4 incubated for 18 hrs by LC-MS analysis; assay type: physicochemical; conditions: read-out: Kinetic_solubility
BJ = experiment: Cytotoxicity against human BJ cells assessed as reduction in cell viability incubated for 72 hrs by Cell TiterGlo assay; assay type: functional, cell-based
[2] = Metabolic stability in CD-1 mouse liver microsomes assessed as half life at 1 uM and measured upto 60 mins in presence of NADPH regenerating system by LC-MS/MS analysis; assay type: ADME, Microsome; conditions: 1 h
Method in brief: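 Half-life and intrinsic clearance determined by incubation with mouse liver microsomes.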

Leishmania mexicana [3] = experiment: Antileishmanial activity against renilla luciferase-expressing Leishmania mexicana promastigotes infected in mouse J774.A1 cells assessed as inhibition of intracellular amastigotes growth incubated for 96 hrs by Renilla luciferase assay; assay type: functional, organism-based; conditions: J774.A1, 96 h
[4] = Half life in CD-1 mouse at 10 mg/kg,po and measured upto 24 hrs by LC-MS/MS analysis; assay type: ADME, organism-based; conditions: in vivo
Method in brief: (§1)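 Single oral dose to mice at 10 mg/kg, in 20% PEG 400/80% (20% SBE-beta-CD in water). Plasma concentration–time profile used for t1/2, Cmax, Tmax, AUC, CL, apparent Vd and bioavailability (F).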

Leishmania mexicana [5] = experiment: Antileishmanial activity against Leishmania mexicana MNZY/BZ/62/M379 promastigotes infected in BALB/c mouse assessed as footpad lesion development at 50 mg/kg, po QD for 10 days administered at day 18 postinfection and measured after 5 weeks postinfection by caliper analysis; assay type: functional, organism-based; conditions: time 10.0 day
Method in brief: (§2)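 BALB/c mice, 5 per group, infected with L. mexicana by footpad injection. Vehicle or HCl salt of compound given by oral gavage at 50 mg/kg/day for 10 consecutive days from day 18 postinfection. Lesion size measured by caliper up to 5 weeks postinfection, reported as mean ± SD. Groups compared by Mann–Whitney.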

[6] = Tmax in CD-1 mouse at 10 mg/kg,po and measured upto 24 hrs by LC-MS/MS analysis; assay type: ADME, organism-based; conditions: in vivo; method in brief: as §1
[7] = Clearance in CD-1 mouse at 3 mg/kg,iv and measured upto 24 hrs by LC-MS/MS analysis; assay type: ADME, organism-based; conditions: in vivo
Method in brief: (§3)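 Single intravenous dose to mice at 3 mg/kg. Plasma concentration–time profile used for t1/2, Cmax, AUC, clearance and steady-state volume of distribution.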

[8] = Half life in CD-1 mouse at 3 mg/kg,iv and measured upto 24 hrs by LC-MS/MS analysis; assay type: ADME, organism-based; conditions: in vivo; method in brief: as §3
[9] = AUC in CD-1 mouse at 3 mg/kg,iv and measured upto 24 hrs by LC-MS/MS analysis; assay type: ADME, organism-based; parameters: time < 24 hrs, dose 3 mg/kg, route iv; conditions: in vivo; method in brief: as §3
[10] = Volume of distribution in CD-1 mouse at 10 mg/kg,po and measured upto 24 hrs by LC-MS/MS analysis; assay type: ADME, organism-based; conditions: in vivo; method in brief: as §1
[11] = Cmax in CD-1 mouse at 10 mg/kg,po and measured upto 24 hrs by LC-MS/MS analysis; assay type: ADME, organism-based; parameters: dose 10 mg/kg, time < 24 hrs, route po; conditions: in vivo; method in brief: as §1
Leishmania mexicana [12] = experiment: Antileishmanial activity against Leishmania mexicana MNZY/BZ/62/M379 promastigotes infected in BALB/c mouse assessed as fold reduction in footpad lesion development by measuring lesion size at 50 mg/kg, po QD for 10 days administered at day 18 postinfection and measured at 5 weeks postinfection by caliper analysis; assay type: functional; conditions: time 10 day; method in brief: as §2
Plasma [13] = experiment: Time during which plasma concentration exceeds EC50 for inhibition of proliferation of luciferase expressing Leishmania mexicana intracellular amastigotes cultured in mouse J774.A1 cells infected to CD-1 mouse at 3 mg/kg,iv by LC-MS/MS analysis; assay type: organism-based; conditions: in vivo
[14] = Volume of distribution in CD-1 mouse at 3 mg/kg,iv and measured upto 24 hrs by LC-MS/MS analysis; assay type: ADME, organism-based; conditions: in vivo; method in brief: as §3
Plasma [15] = experiment: Time during which plasma concentration exceeds EC50 for inhibition of proliferation of luciferase expressing Leishmania mexicana intracellular amastigotes cultured in mouse J774.A1 cells infected to CD-1 mouse at 10 mg/kg,po by LC-MS/MS analysis; assay type: organism-based; conditions: in vivo
Method in brief: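 Time that plasma concentration stays above the intracellular-amastigote EC50, read from the plasma profile after a single oral dose at 10 mg/kg in 20% PEG 400/80% (20% SBE-beta-CD in water).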

[16] = Clearance in CD-1 mouse at 10 mg/kg,po and measured upto 24 hrs by LC-MS/MS analysis; assay type: ADME, organism-based; conditions: in vivo; method in brief: as §1
[17] = Cmax in CD-1 mouse at 3 mg/kg,iv and measured upto 24 hrs by LC-MS/MS analysis; assay type: ADME, organism-based; parameters: dose 3 mg/kg, time < 24 hrs, route iv; conditions: in vivo; method in brief: as §3
[18] = Oral bioavailability in CD-1 mouse at 10 mg/kg and measured upto 24 hrs by LC-MS/MS analysis; assay type: ADME, organism-based; conditions: in vivo; method in brief: as §1
[19] = AUC in CD-1 mouse at 10 mg/kg,po and measured upto 24 hrs by LC-MS/MS analysis; assay type: ADME, organism-based; parameters: time < 24 hrs, dose 10 mg/kg, route po; conditions: in vivo; method in brief: as §1

Row | SMILES | solubility kinetic at 18 h [1] [µM] | t1/2 [2] [h] | pEC50 (BJ) | pEC50 (Leishmania mexicana [3]) | also measured
1 | Cc1cc(Cl)c(Cl)cc1NC(=O)c1cc([N+](=O)[O-])c(N2CCNCC2)cc1Cl | 5.3 (≈ 2.35 µg/mL) | 0.933 | 4.85 | 7.00 | 
2 | Cc1cc(Cl)c(Cl)cc1NC(=O)c1ccc(N2CCNCC2)nc1 | 188 (≈ 68.7 µg/mL) | 0.5 | 4.62 | 6.05 | 
3 | Cc1cc(Cl)c(Cl)cc1NC(=O)c1ccc(N2CCNCC2)c(C#N)c1 | 3.6 (≈ 1.4 µg/mL) | 0.8 | 4.87 | 6.05 | 
4 | Cc1cc(Cl)c(Cl)cc1NC(=O)c1cc([N+](=O)[O-])c(F)cc1Cl |  |  | 5.38 | 6.10 | 
5 | Cc1ccc(-c2nc3ccccc3s2)cc1NC(=O)c1cc([N+](=O)[O-])c(N2CC3(CNC3)C2)cc1Cl |  |  | 4.95 | 6.15 | 
6 | O=C(Nc1cccc(-c2nc3ccccc3o2)c1)c1cc([N+](=O)[O-])c(F)cc1F |  |  | 5.35 | 6.10 | 
7 | Cc1ccc(-c2nc3ccccc3s2)cc1NC(=O)c1cc([N+](=O)[O-])c(NCCN)cc1Cl |  |  | 5.20 | 6.52 | 
8 | O=C(Nc1ccc(Cl)c(Cl)c1)c1cc([N+](=O)[O-])c(F)cc1Cl |  |  | 5.38 | 6.05 | 

More lines, main results first:

Row | solubility kinetic at 18 h [1] [µM] | t1/2 [2] [h] | SMILES | pEC50 (BJ) | pEC50 (Leishmania mexicana [3]) | also measured
9 | 22 (≈ 9.36 µg/mL) | 0.45 | Cc1ccc(-c2nc3ccccc3s2)cc1NC(=O)c1cc([N+](=O)[O-])c(F)cc1F | < 4.60 | 6.22 | 
10 | 12.8 (≈ 6.3 µg/mL) | 2 | Cc1ccc(-c2nc3ccccc3o2)cc1NC(=O)c1cc([N+](=O)[O-])c(N2CCNCC2)cc1Cl | 4.72 | 6.70 | 
11 | 15 (≈ 6.67 µg/mL) | 2.3 | O=C(Nc1cncc(-c2nc3ccccc3o2)c1)c1ccc(N2CCNCC2)c([N+](=O)[O-])c1 | 4.70 | 6.30 | 
12 | 6.3 (≈ 3.12 µg/mL) | 2.17 | O=C(Nc1cncc(-c2nc3ccccc3s2)c1)c1cc([N+](=O)[O-])c(N2CCNCC2)cc1Cl | 4.82 | 6.22 | 
13 | 31 (≈ 12.7 µg/mL) | 1.12 | Cc1cc(Cl)c(Cl)cc1NC(=O)c1ccc(N2CCNCC2)c([N+](=O)[O-])c1 | 4.60 | 6.10 | 
14 | < 0.3 | 0.217 | Cc1ccc(-c2nc3ccccc3s2)cc1NC(=O)c1cc([N+](=O)[O-])c(N2CCN(C)CC2)cc1Cl | < 4.60 | 6.10 | 
15 | 12.4 (≈ 5.94 µg/mL) | 2.17 | O=C(Nc1cncc(-c2nc3ccccc3o2)c1)c1cc([N+](=O)[O-])c(N2CCNCC2)cc1Cl | 5.51 | 6.10 | 
16 | 9.4 (≈ 3.25 µg/mL) | 0.01 | O=C(Nc1cccc(-c2ncco2)c1)c1cc([N+](=O)[O-])c(F)cc1F | 5.82 | 6.15 | 
17 | 46 (≈ 18.2 µg/mL) | 1.92 | O=C(Nc1ccc(Cl)c(Cl)c1)c1ccc(N2CCNCC2)c([N+](=O)[O-])c1 | 4.82 | 6.15 | t1/2 [4]: 3.6 h; Activity (Leishmania mexicana [5]): inactive; Tmax [6]: 2 h; CL [7]: 42.8 mL/min/kg; t1/2 [8]: 3.4 h; AUC [9]: 2.85 µM·h; Vd [10]: 6.8 L/kg; Cmax [11]: 1000 nM; fold change (FC) (Leishmania mexicana [12]): 10; T>EC50 (Plasma [13]): 1.5 h; Vd [14]: 9.3 L/kg; T>EC50 (Plasma [15]): 5.5 h; CL/F [16]: 53.5 mL/min/kg; Cmax [17]: 1950 nM; F [18]: 80%; AUC [19]: 7.82 µM·h
